Source: PubChem BioAssay (several laboratories)
A3A deaminase = APOBEC3A ssDNA deaminase inhibitors, primary screen, selectivity assay for APOBEC3G inhibitor project, biochemical, FAM/TAMRA oligo cleavage fluorescence | 330,000 tested, 0.41% active | inhibition, % at 20 µM | DNA dC->dU-editing enzyme APOBEC-3A (Homo sapiens), P31941 | recombinant A3A, FAM/TAMRA ssDNA deamination fluorescence;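 active = at least 40% inhibition at 20 µM here, with at most 30% in a related deaminase screen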
Target sequence (P31941 whole entry, looked up): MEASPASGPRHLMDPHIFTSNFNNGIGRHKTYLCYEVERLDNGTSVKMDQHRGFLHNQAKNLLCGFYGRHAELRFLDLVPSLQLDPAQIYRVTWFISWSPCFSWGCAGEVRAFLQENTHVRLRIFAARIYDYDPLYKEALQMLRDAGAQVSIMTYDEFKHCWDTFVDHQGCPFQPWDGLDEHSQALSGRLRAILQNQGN
NS3 helicase inh = inhibitors of HCV NS3 helicase, primary screen, biochemical, Cy5 molecular beacon fluorescence | Hepatitis C virus NS3 helicase | NS3 helicase DNA unwinding | inhibition, % at 10.9 µM | 290,000 tested, 0.56% active;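 active = inhibition above the mean of all tested compounds plus 3 SD, set per campaign, cut at about 35% in these data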
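Test system: hepatitis C virus NS3 helicase domain fragment enzyme. Also added: annealed dual-labelled DNA beacon duplex, ATP-started. Timing: 60 min unwinding reaction at 25 °C after ATP addition. Technique: Cy5 fluorescence. Measure: % inhibition of unwinding.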
PRMT1 inh = PRMT1 methyltransferase inhibitors, primary screen, biochemical, fluorescence polarization; Protein arginine N-methyltransferase 1 (Homo sapiens), Q99873; recombinant PRMT1, activity-based probe fluorescence polarization; inhibition, % at 2.79 µM; 370,000 tested, 1.3% active; AID 652257, 2013;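 active = inhibition above about 21% made by adding two undisclosed values, limit read from the data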
HCV core dimer = inhibitors of HCV core protein dimerization, primary screen, biochemical, TR-FRET, high-throughput; AID 1899, 2009; inhibition, % at 5 µM; 300,000 tested, 0.33% active; TR-FRET GST/Flag-core106 dimerization, 1536-well;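 active = inhibition above the mean of all tested compounds plus 3 SD, set per screening campaign, cut at about 45% in these data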
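System: GST-tagged and Flag-tagged HCV core protein residues 1-106 / Input: core106 proteins, GST 13.5 nM and Flag 17 nM / Buffer or medium: KF-containing HEPES buffer, pH 7.45, DTT, CHAPS, BSA / Probe or stimulus: Eu-anti-GST and XL665-anti-Flag labelled anti-tag antibodies / Schedule: 4 h, 22.5 °C incubation / Technique: TR-FRET 671 and 617 nm emission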
APOBEC3G inh = APOBEC3G DNA deaminase inhibitors, primary screen, biochemical, fluorescence, single-stranded DNA substrate, uHTS; AID 493012, 2011; 330,000 tested, 0.28% active; recombinant A3G, ssDNA deamination FAM/TAMRA fluorescence; DNA dC->dU-editing enzyme APOBEC-3G (Homo sapiens), Q9HC16; inhibition, % at 20 µM;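 active = inhibition of at least 40% at 20 µM, with no more than 30% in the related APOBEC3A deaminase screen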
Target sequence (Q9HC16 whole entry, looked up): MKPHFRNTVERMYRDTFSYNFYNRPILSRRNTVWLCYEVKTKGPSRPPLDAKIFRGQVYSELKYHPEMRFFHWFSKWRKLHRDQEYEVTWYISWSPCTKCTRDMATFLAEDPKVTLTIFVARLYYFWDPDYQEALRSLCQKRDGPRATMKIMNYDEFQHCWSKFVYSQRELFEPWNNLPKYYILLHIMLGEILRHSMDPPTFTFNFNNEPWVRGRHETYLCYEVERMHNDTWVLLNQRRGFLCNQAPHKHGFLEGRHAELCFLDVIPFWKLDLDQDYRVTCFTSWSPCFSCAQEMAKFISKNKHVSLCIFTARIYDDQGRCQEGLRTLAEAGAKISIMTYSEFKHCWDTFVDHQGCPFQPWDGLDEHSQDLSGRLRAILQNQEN
ABHD5 PLIN5 PPI = ABHD5-PLIN5 interaction inhibitors, primary screen, cell lysate, split luciferase complementation, luminescence | Split G. princeps luciferase complementation, 4 h | inhibition, % at 4 µM | 360,000 tested, 0.78% active;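 active = inhibition above the mean inhibition across every tested compound plus 3 SD, cut at about 22% in these data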
Numbers stand for hits; . = inactive; / = no result shown. Hits are enriched below; roughly 2.9% of the tested compounds scored in any of these assays.

SMILES	A3A deaminase	NS3 helicase inh	PRMT1 inh	HCV core dimer	APOBEC3G inh	ABHD5 PLIN5 PPI
CCc1nnc(NC(=O)C2Cc3ccccc3CN2S(=O)(=O)c2cccs2)s1 (stereo not drawn)	.	.	.	59.2	.	.
CCc1nnc(NCC(=O)N2CCc3ccccc32)s1	.	.	.	88.2	.	.
O=C(Nc1ccc(Nc2ccccc2)cc1)c1ccc(Cl)c([N+](=O)[O-])c1	.	.	.	.	.	.
C=CCN1C(=O)C2(NNc3ccccc3O2)c2ccccc21 (stereo not drawn)	.	.	.	.	.	.
C=CCn1c(SCC(=O)NCC2CCCO2)nc2scc(-c3ccc(OC)cc3)c2c1=O (stereo not drawn)	.	.	.	.	.	.
CCOC(=O)c1sc(NC(=S)NC(=O)CC(C)C)cc1C	.	.	.	70.9	.	.
OCc1ccccc1CNCc1ccccc1	.	.	.	.	.	.
CCN=c1scc(C)n1/N=C/c1ccc(O)c(O)c1O	.	.	59.6	.	.	.
O=CN/N=C/c1c(O)ccc2ccccc12	.	.	.	.	.	.
O=C(CSC1=Nc2ccccc2C2CC=NN12)Nc1ccc(F)c(F)c1F (stereo not drawn)	.	/	22.4	/	.	.
COc1ccc(CCN2CCCC(CN(C)Cc3cc(Cl)c(O)c(OC)c3)C2)cc1 (stereo not drawn)	.	.	.	/	.	.
Cc1nc2ccccc2n1CC(O)COCC1CC=CCC1 (stereo not drawn)	.	.	.	.	.	.
CCNc1ccccc(C(=O)/C=C/c2ccc3c(c2)OCO3)c1=O	.	.	26	50	.	.
CN(C)S(=O)(=O)c1ccc(NC(=O)Cc2ccc(S(=O)(=O)N3CCOCC3)s2)cc1	.	.	.	48.6	.	.
CO/N=C/c1ccc(N2CCN(C(=O)c3cccc(C(F)(F)F)c3)CC2)c([N+](=O)[O-])c1	.	.	.	.	.	.
COc1ccc2cc(C(=O)N/N=C/c3sc4ccccc4c3O)ccc2c1	.	.	24.7	.	.	.
COc1ccc(NCc2cc3cc(OC)ccc3[nH]c2=O)cc1	.	.	21.3	.	.	.
Cc1ccnc(NC(=O)C2CC(=O)N(c3ccc4c(c3)OCCO4)C2)c1 (stereo not drawn)	.	.	.	.	.	.
N#CC1=C(N)Oc2cc(N)ccc2C1c1ccc(F)cc1 (stereo not drawn)	.	.	23	.	.	.
C[C@@H]1CCCCO[C@H](CN(C)S(=O)(=O)c2ccc(F)cc2)[C@@H](C)CN([C@H](C)CO)C(=O)c2cc(NC(=O)Nc3ccc(C(F)(F)F)cc3)ccc2O1	/	/	.	/	/	.
COc1cccc(CNC(=O)[C@H]2CCCN2C(=O)[C@H]2CCCN2C(=O)c2ccccc2C(F)(F)F)c1	/	/	.	/	/	/
CCCCc1c(O)nc(SCC(=O)Nc2ccc(C)cc2)n(-c2ccc(OC)cc2)c1=O	.	.	.	.	.	.
COc1ccc(-c2ccc3c(c2)O[C@H](CN(C)C(=O)Nc2ccccc2F)[C@@H](C)CN([C@H](C)CO)S3(=O)=O)cc1	/	/	.	/	/	.
COc1cccc(C2=CC(=O)C[C@H](c3ccc(Cl)cc3)C2)c1	.	/	.	/	.	.
O=C(CC1C(=O)NCCN1Cc1ccoc1)NCCCn1ncc2ccccc21 (stereo not drawn)	.	.	.	.	.	33.4
SMILES	A3A deaminase	NS3 helicase inh	PRMT1 inh	HCV core dimer	APOBEC3G inh	ABHD5 PLIN5 PPI
COC(=O)Nc1ccc(SCC(=O)c2cccc([N+](=O)[O-])c2)cc1	.	.	69.0	.	.	.
Cc1cc(N)nc(=O)n1C1CC(O)C(CO)O1 (stereo not drawn)	/	/	.	/	/	.
COc1ccc(S[C@]2(C(=O)N3CCN(c4ncccn4)CC3)CC(=O)N(P(=O)(OC)OC)[C@@H]2c2ccc(OC)cc2)cc1	/	/	.	/	/	/
Cc1cc2c(SCc3ccccc3Cl)nc(N)nc2nc1C	/	/	24	/	/	.
COC(=O)[C@]12C[C@H](CC(=O)NCc3cccc(C(F)(F)F)c3)C(=O)N(Cc3cccc4ccccc34)C1=C[C@H](C(C)(C)C)O[C@@H]2C	/	/	.	/	/	/
Nc1sc2c(c1C(=O)NCCc1ccccc1)CCCC2	/	/	36	/	/	.
CC(C)C[C@H](N)c1nnc(S(=O)(=O)Cc2ccc(F)cc2)o1	.	.	/	.	.	31.1
CC(C)(C)c1ccc(/C([O-])=C(/C(=S)NCc2ccco2)[n+]2ccccc2)cc1	.	.	/	53.2	.	/
COc1ccc(C2C3=C(N=C4SCC(=O)N42)c2ccccc2CC3)cc1 (stereo not drawn)	.	.	24.4	.	.	.
CN(C)S(=O)(=O)n1cc(/C=C(\NC(=O)c2ccccc2F)C(=O)N2CCCCC2)c2ccccc21	/	/	.	/	/	.
COc1ccccc1OC(=O)c1cc2ccccc2oc1=O	.	.	.	.	.	.
COc1ccc(NC(=O)/C(C#N)=C\c2ccc(-c3cc(C(=O)O)ccc3C)o2)cc1	.	.	.	.	.	.
C#CCOCCOCCOCCNc1nc(N2CCN(C(=O)CCCCCCCCCCNC(=O)[C@H](CCCCN)n3cc(CCO)nn3)CC2)nc(N2CCN(C(=O)CCCCCCCCCCNC(=O)[C@H](CCCCN)n3cc(CCO)nn3)CC2)n1	.	/	/	.	.	29.3
CCCC1CCC2(CCCN2CCOC(=O)Nc2ccccc2)CC1 (stereo not drawn)	/	/	.	/	/	/
COC(=O)N(C)C[C@H]1OCc2cn(nn2)CCCC(=O)N([C@@H](C)CO)C[C@@H]1C	/	/	.	/	/	.
N#CC1=C(N)Oc2c(ccc3ccccc23)C1c1ccsc1 (stereo not drawn)	.	.	.	71	.	.
NC(=O)c1ncn([C@@H]2O[C@H](CNCc3cccc(OC4CCCC4)c3)[C@@H](O)[C@H]2O)n1	/	/	.	/	/	.
O=C(CCSCCC(=O)NCc1ccco1)NCc1ccco1	.	.	24.1	.	.	/
Cc1cccc(-n2c(-c3ccncc3)n[nH]c2=S)c1C	.	.	.	49.1	.	.
Clc1ccc(-c2csc(NCC3CCCO3)n2)cc1 (stereo not drawn)	/	/	.	/	/	/
CC(C)(C)n1nc2c(c1NC(=O)Cc1ccc([N+](=O)[O-])cc1)CS(=O)(=O)C2	.	.	.	.	.	.
Cc1ccc([C@@H]2CC(=O)[C@@H]3CN(S(=O)(=O)c4ccc(C)cc4)[C@H](c4ccc(Cl)cc4)C[C@@H]3N2S(=O)(=O)c2ccc(C)cc2)cc1	/	/	.	/	/	.
COc1cc(OC)cc(C(=O)N2CCN(C3CCC(C)CC3)CC2)c1 (stereo not drawn)	/	/	.	/	/	.
O=C(COC(=O)CCOc1ccccc1)NCc1ccco1	.	.	.	61.6	.	.
